According to ChEMBL document CHEMBL1134394, “Synthesis and biological activity of aminoguanidine and diaminoguanidine analogues of the antidiabetic/antiobesity agent 3-guanidinopropionic acid” (2001):
Several values for one entry are separate records, joined by “and”; a condition that tells them apart may be missing. Equal values may be shown once.

Legend:
[1] = In vivo blood glucose was determined in obese, hyperglycemic, hyperinsulinemic, insulin-resistant KKAy mice after a dose of 500 mg/kg for 4 days; assay type: functional, Mus musculus
[2] = target: Creatine kinase M-type (Homo sapiens) (UniProt P06732); assay: Reaction rate of creatine kinase was determined at 50 mM concentration (relative to creatine)
Mus musculus [3] = assay: In vivo blood glucose was determined in obese,hyperglycemic,hyperinsulinemic,insulin-resistant KKAy mice after a dose of 500 mg/kg for 4 days; assay type: functional
In short: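 KKAy mice (obese, hyperinsulinemic) grouped into treated and control (n = 6) after pretest glucose on an Alpkem autoanalyzer. Compound given in food at 500 mg/kg for 4 days, then nonfasting blood glucose measured. Result expressed as treated/control (T/C). Wilcoxon rank-sum test applied when T/C < 0.80.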

[4] = Inhibition of creatine transport was assessed from Percent inhibition of [C14] creatine uptake; assay type: functional; set-up: concentration or dose not given beside the values; settings: dose or concentration not given here
Mus musculus [5] = assay: Terminal blood glucose level was determined in ob/ob mice after oral administration for two weeks (control = 226+/-29); assay type: functional
In short: (§1)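 ob/ob mice on Purina 5015 chow, given drug as admixture in milled chow for 14 days. Intake measured from food-bowl weight change. Blood from retro-orbital sinus, heparinized, kept on ice and analyzed promptly. Blood glucose measured before and after treatment. Group sizes 8–15, housed at 21 °C on 12 h light–dark cycle; two-way ANOVA, Student–Newman–Keuls post hoc.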

Mus musculus [6] = species on record: Mus musculus; assay: Initial body weight was determined in ob/ob mice (control=55+/-1); assay type: functional
Mus musculus [7] = assay: Terminal body weight was determined in ob/ob mice after oral administration for two weeks (control = 53+/-1); assay type: functional
Mus musculus [8] = assay: Terminal fat body weight was determined in ob/ob mice after oral administration for two weeks (control = 28+/-0.9); assay type: functional
Mus musculus [9] = assay: Terminal lean body weight was determined in ob/ob mice after oral administration for two weeks (control = 25+/-1); assay type: functional
Mus musculus [10] = species on record: Mus musculus; assay: Average daily dose was determined in ob/ob mice(control=0); assay type: functional
Mus musculus [11] = assay: Average daily food consumption was determined in ob/ob mice after oral administration for two weeks (control = 90+/-3); assay type: functional
Mus musculus [12] = species on record: Mus musculus; assay: Initial blood glucose level was determined in ob/ob mice (control=228+/-19); assay type: functional; in short: as §1
[13] = target: Creatine kinase M-type (Homo sapiens) (UniProt P06732); assay: Reaction rate of creatine kinase was determined (relative to creatine)
Rhesus monkey [14] = assay: Post-prandial plasma insulin was determined in insulin-resistant Rhesus monkeys after a treatment sequence of placebo followed by a dose of 10 mg/kg/day; assay type: functional, organism-based; settings: Cercopithecidae
In short: (§2)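 Insulin-resistant rhesus monkeys (ovariectomized females, 15–30 years) dosed orally once daily around 8 a.m., drug dissolved in diet orange soda and drunk voluntarily from a syringe tip. Sequence: placebo, 10 mg/kg/day, placebo, 3 mg/kg/day; placebo phases averaged. Meal tolerance test in conscious animals: glucose and insulin after overnight fast and for 3 h after a liquid meal. Insulin by double-antibody RIA (125I-porcine insulin tracer, human insulin standard); repeated-measures ANOVA, Tukey post hoc.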

Rhesus monkey [15] = assay: Post-prandial plasma insulin was determined in insulin-resistant Rhesus monkeys after a treatment sequence of placebo followed by a dose of 3 mg/kg/day; assay type: functional, organism-based; settings: Cercopithecidae; in short: as §2
Rhesus monkey [16] = assay: Fasting plasma glucose was determined in insulin-resistant Rhesus monkeys after a treatment sequence of placebo followed by a dose of 3 mg/kg/day; assay type: functional, organism-based; settings: Cercopithecidae; in short: as §2
Rhesus monkey [17] = assay: Fasting plasma insulin was determined in insulin-resistant Rhesus monkeys after a treatment sequence of placebo followed by a dose of 10 mg/kg/day; assay type: functional, organism-based; settings: Cercopithecidae
In short: (§3)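 Ovariectomized female rhesus monkeys aged 15–30 y, with fasting insulin and glucose elevated over the colony norm. Compound dissolved in diet orange soda and drunk voluntarily from a syringe once daily at ~8:00 a.m. Sequence: placebo, 10 mg/kg/day, placebo, 3 mg/kg/day; placebo phases averaged. Overnight fast. Insulin by double-antibody RIA (guinea pig anti-human insulin, 125I-porcine insulin tracer, human insulin standard). Repeated-measures ANOVA, Tukey post hoc.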

Rhesus monkey [18] = assay: Fasting plasma insulin was determined in insulin-resistant Rhesus monkeys after a treatment sequence of placebo followed by a dose of 3 mg/kg/day; assay type: functional, organism-based; settings: Cercopithecidae; in short: as §3
[19] = target: Creatine kinase M-type (Homo sapiens) (UniProt P06732); assay: Reaction rate of creatine kinase activity is determined at 1 mM concentration

Chain of Creatine kinase M-type (Homo sapiens) (P06732 whole entry): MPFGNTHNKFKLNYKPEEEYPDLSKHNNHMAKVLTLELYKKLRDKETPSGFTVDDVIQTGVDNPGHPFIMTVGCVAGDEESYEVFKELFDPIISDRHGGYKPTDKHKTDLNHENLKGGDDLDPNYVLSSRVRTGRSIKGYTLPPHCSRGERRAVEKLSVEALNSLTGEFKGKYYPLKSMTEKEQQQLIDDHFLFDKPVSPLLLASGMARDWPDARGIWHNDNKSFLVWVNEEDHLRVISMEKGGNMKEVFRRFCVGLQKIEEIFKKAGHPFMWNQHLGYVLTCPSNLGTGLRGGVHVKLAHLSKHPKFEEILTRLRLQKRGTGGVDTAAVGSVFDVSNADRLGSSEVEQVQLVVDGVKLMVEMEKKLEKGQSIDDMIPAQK

SMILES | MISS T/C [1] | other results
CC(=O)NNC(=NCC(=O)O)NNC(C)=O | 0.84 | –
N=C(N)NNCCC(=O)O | 1.11 | –
Cl.NCCNC(=NCC(=O)O)NCCN | 0.86 | –
N=C(N)NNCC(=O)O | – | Reaction rate [2]: 0.24; blood glucose treated/control ratio (Mus musculus [3]): <0.61; inhibition [4]: 36%
N=C(N)N/N=C(/C(=O)O)c1ccccc1 | 1.04 | –
N=C(N)N(N)CC(=O)O | 1.04 | –
N=C(N)NCC(=O)O [GUANIDINO ACETATE] | <0.62 | –
COC(=O)CNN=C(N)N.Cl | 1.12 | –
NNc1nncc(O)n1 | 0.84 | –
Cl.Cl.NCC(CN)CCC(=O)O | 0.84 | –
CC(C)[C@H](N=C(NN)NN)C(=O)O | 0.56 | –
Cc1cc(C)n(NC(=NCC(=O)O)Nn2nc(C)cc2C)n1 | 1 | –
N/C(=N\N=C\C(=O)O)N/N=C/C(=O)O | 0.88 | –
N/N=C(/NCC(=O)O)NN1CCOCC1 | 1 | –
NN1CCNN=C1NCC(=O)O | 0.77 | –
C[C@@H](N=C(NN)NN)C(=O)O | 0.66 | –
N=C(NN)NCC(=O)O | 0.51 | Blood glucose (Mus musculus [5]): 97 mg/dL; Body weight (Mus musculus [6]): 52 g; Body weight (Mus musculus [7]): 46 g; Body weight (Mus musculus [8]): 23 g; Body weight (Mus musculus [9]): 23 g; Dose (Mus musculus [10]): 436 mg/kg; Food intake (Mus musculus [11]): 87 g/kg; Blood glucose (Mus musculus [12]): 227 mg/dL
CC(C)NNC(=N)NNCC(=O)O | 0.9 | –
NC(=O)NNC(=NCC(=O)O)NNC(N)=O | 0.86 | –
N=C(N)/N=C(\N)NCCCC(=O)O | 1.05 | –
Nc1nncn1NCC(=O)O | 0.96 | –

SMILES | MISS T/C [1] | other results
Cl.Cl.N=C(N)CNCCC(=O)O | 0.96 | –
CC(C)(C)OC(=O)NNC(=NCC(=O)O)NNC(=O)OC(C)(C)C | 0.86 | –
Cl.Cl.N=C(N)CNCC(=O)O | 1.18 | –
CN(C)/N=C(\NN)NCC(=O)O | 0.8 | –
C/C(=N\N=C(N)N)C(=O)O.Cl | 0.9 | –
Nc1nccn1NCC(=O)O | 0.99 | –
Cl.Cl.N=C(CN)NCCC(=O)O | 0.97 | –
CCC(NN=C(N)N)C(=O)O (stereo not drawn) | 1.08 | –
N/C(=N/CC(=O)O)NO | 1.06 | –
N/N=C(/NCC(=O)O)NNC(N)=O | 0.86 | –
NNC(=NCCC(=O)O)NN | 0.78 | –
CCCCCC/C(=N\N=C(N)N)C(=O)O | 0.73 | –
N=C(N)/N=C(\N)NCCS(=O)O | 0.92 | –
N/N=C(/NCC(=O)O)Nc1cc[nH]n1 | 0.89 | –
CC(C)(C)OC(=O)NCCNC(=NCC(=O)O)NCCNC(=O)OC(C)(C)C | 0.9 | –
CCOC(=O)CC/N=C(\N)N=C(N)N.Cl.Cl | 1.06 | –
N/N=C(\N)N(N)CC(=O)O | – | Reaction rate [13]: 0; blood glucose treated/control ratio (Mus musculus [3]): <0.43; AUC (Rhesus monkey [14]): 30 mU min dl-1; AUC (Rhesus monkey [15]): 38 mU min dl-1; Plasma glucose (Rhesus monkey [16]): 81 mg/dL and < 64 mg/dL; Plasma insulin (Rhesus monkey [17]): 35 uU ml-1; Plasma insulin (Rhesus monkey [18]): 41 uU ml-1; Blood glucose (Mus musculus [5]): <57 mg/dL; Body weight (Mus musculus [6]): <59 g; Body weight (Mus musculus [7]): <44 g; Body weight (Mus musculus [8]): <22 g; Body weight (Mus musculus [9]): <22 g; Dose (Mus musculus [10]): 26 mg/kg; Food intake (Mus musculus [11]): <52 g/kg; Blood glucose (Mus musculus [12]): 228 mg/dL
CC(C)=NNC(=N)NNCC(=O)O | 0.98 | –
CN(C)CCNC(=NCC(=O)O)NCCN(C)C | 0.95 | –
Cl.Cl.N=C(CN)NCC(=O)O | 0.95 | –
CN1NC(=O)CN=C1NN | 1.16 | –

SMILES | MISS T/C [1] | other results
O=C(O)/C=N/NC1=NCCN1 | 1.01 | –
CC/C(=N\N=C(N)N)C(=O)O.Cl | 0.77 | –
N=C(N)/N=C(\N)NCCC(=O)O | 0.88 | –
N=C(NN)NNCC(=O)O | – | Reaction rate [13]: 0; blood glucose treated/control ratio (Mus musculus [3]): 0.69; Blood glucose (Mus musculus [5]): <85 mg/dL; Body weight (Mus musculus [6]): 52 g; Body weight (Mus musculus [7]): <43 g; Body weight (Mus musculus [8]): <20 g; Body weight (Mus musculus [9]): <22 g; Dose (Mus musculus [10]): 406 mg/kg; Food intake (Mus musculus [11]): 81 g/kg; inhibition [4]: 26%; Blood glucose (Mus musculus [12]): 226 mg/dL
N=C(N)NNC(C(=O)O)c1ccccc1 (stereo not drawn) | 1.11 | –
N=C(NN)NCCCC(=O)O | 1.14 | –
N/N=C(\NN)N[C@@H](Cc1ccccc1)C(=O)O | 0.88 | –
CN(/N=C/C(=O)O)C(=N)N | 0.95 | –
N/N=C(\NCCO)NCC(=O)O | 1.01 | –
Cl.NC1=NC(=O)CNN1 | 1.08 | –
N/C(=N/NCC(=O)O)N/N=C/c1ccccc1 | 0.89 | –
CN(NC(=NCC(=O)O)NN(C)C(=O)OC(C)(C)C)C(=O)OC(C)(C)C | 0.85 | –
N=C(NCCN)NCC(=O)O | 0.99 | –
Cl.Cl.N/C(CNCCC(=O)O)=N\O | 1 | –
COC(=O)CC/N=C(\N)C(=N)N.Cl.Cl | 1 | –
O=C(O)CN=C(NCCO)NCCO | 1.07 | –
N/N=C(/NCC(=O)O)NNc1ccccn1 | 0.91 | –
Cl.NNC1=NC(=O)CNN1 | 1 | –
Cl.Cl.N/C(CNCC(=O)O)=N\O | 0.88 | –
CC(C)(C)OC(=O)NCC/N=C(\NN)NCC(=O)O | 0.81 | –
COC(=O)/C=N/N=C(N)N | 1.16 | –

SMILES | MISS T/C [1] | other results
NNC(=NCCCC(=O)O)NN | 0.93 | –
N=C(N)NNC(Cc1ccccc1)C(=O)O (stereo not drawn) | 0.87 | –
NNC(=NCC(=O)O)NN | – | Reaction rate [13]: 0.1; blood glucose treated/control ratio (Mus musculus [3]): 0.23; inhibition [4]: 88%
N=C(N)N/N=C/C(=O)O | <0.52 | –
Cl.Cl.N=C(N)C(=N)NCCC(=O)O | 1.1 | –
CNC(=N)N/N=C/C(=O)O | 0.94 | –
N/N=C(\NN)N[C@H](C(=O)O)c1ccccc1 | 1.06 | –
Nc1nncc(O)n1 | 0.98 | –
N=C(N)N/N=C(\Cc1ccccc1)C(=O)O | 0.68 | –
COC(=O)NNC(=NCC(=O)O)NNC(=O)OC | 0.92 | –
N=C(NN)NCCC(=O)O | 0.83 | –
N=C(N)/N=C(\N)NCC(=O)O | 1.01 | –
CC1=NN=C(NCC(=O)O)NN1 | 0.97 | –
N=C(N)C(=N)NCC(=O)O | 1.08 | –
Cl.O=C(O)/C=N/Nc1ccccn1 | <0.73 | –
CN(CC(=O)O)C(=N)N | – | Reaction rate [19]: 100; inhibition [4]: 92%
C[C@H](N=C(NN)NN)C(=O)O | 0.57 | –
O=C(O)CNC1=NNC(=O)NN1 | 1.04 | –
